These results are taken from ChEMBL document CHEMBL3352008, “Dualsteric muscarinic antagonists--orthosteric binding pose controls allosteric subtype selectivity” (J Med Chem, 2014).

Each structure is given as a SMILES string. Where a chain is given by its changes, count along the chain named. Active and inactive are the calls of the source. No cut-off for these calls is given here.

Type in all cases: cell-based
Experiment [1] addresses T1, Muscarinic acetylcholine receptor M2 (Homo sapiens, UniProt P08172).
T1 sequence (P08172 whole entry): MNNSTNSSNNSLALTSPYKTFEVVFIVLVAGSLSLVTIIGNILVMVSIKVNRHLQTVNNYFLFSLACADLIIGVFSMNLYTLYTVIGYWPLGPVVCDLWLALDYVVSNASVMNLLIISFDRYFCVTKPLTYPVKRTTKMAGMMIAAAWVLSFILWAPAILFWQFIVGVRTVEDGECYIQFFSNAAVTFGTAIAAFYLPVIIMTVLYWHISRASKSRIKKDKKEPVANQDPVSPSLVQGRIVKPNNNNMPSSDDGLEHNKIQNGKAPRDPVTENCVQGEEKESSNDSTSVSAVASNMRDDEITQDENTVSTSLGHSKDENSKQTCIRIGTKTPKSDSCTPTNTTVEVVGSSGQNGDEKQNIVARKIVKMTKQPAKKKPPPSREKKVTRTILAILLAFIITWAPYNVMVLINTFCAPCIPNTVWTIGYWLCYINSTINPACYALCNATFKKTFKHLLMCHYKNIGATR
Description: (§1) Displacement of [3H]-NMS from wild-type human muscarinic M2 receptor expressed in Flp-In-CHO cells by liquid scintillation counting. Put shortly: (§2)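 Separated by rapid filtration, counted by liquid scintillation. Means ± SEM of 3−4 independent experiments in triplicate; unpaired two-tailed t test versus wild type.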
A general note: Loss of bound radioactivity is the signal in a displacement assay; it reports binding, not function.

In experiment [2] the target is T2, Muscarinic acetylcholine receptor M2 (Homo sapiens) (UniProt P08172).
T2 sequence (whole entry): T1 sequence (P08172 whole entry)
The experiment is described as follows: Antagonist activity at wild-type human muscarinic M2 receptor expressed in Flp-In-CHO cells assessed as inhibition of acetylcholine-induced effect at 0.1 to 100 uM by time-course assay. The method in brief:
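DMR (label-free optical) in Flp-In-CHO cells stably expressing hM2, seeded 12500 cells/well, grown 20 h at 37 °C. Washed, rested 2 h at 28 °C in HBSS + 20 mM HEPES pH 7.0. Acetylcholine at maximally effective concentration, then antagonist; responses monitored 1 h. Representative experiment, n = 4, repeated at least twice on separate days.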

For experiment [3], the target named is Muscarinic acetylcholine receptor M2 (Homo sapiens, UniProt P08172, T423H/Y177Q). Description: (§3) Displacement of [3H]-NMS from human muscarinic M2 Y177Q/T423H mutant expressed in Flp-In-CHO cells by liquid scintillation counting. Put shortly:
as §2

Experiment [4] addresses T3, Muscarinic acetylcholine receptor M5 (Homo sapiens, UniProt P08912).
T3 sequence (P08912 whole entry): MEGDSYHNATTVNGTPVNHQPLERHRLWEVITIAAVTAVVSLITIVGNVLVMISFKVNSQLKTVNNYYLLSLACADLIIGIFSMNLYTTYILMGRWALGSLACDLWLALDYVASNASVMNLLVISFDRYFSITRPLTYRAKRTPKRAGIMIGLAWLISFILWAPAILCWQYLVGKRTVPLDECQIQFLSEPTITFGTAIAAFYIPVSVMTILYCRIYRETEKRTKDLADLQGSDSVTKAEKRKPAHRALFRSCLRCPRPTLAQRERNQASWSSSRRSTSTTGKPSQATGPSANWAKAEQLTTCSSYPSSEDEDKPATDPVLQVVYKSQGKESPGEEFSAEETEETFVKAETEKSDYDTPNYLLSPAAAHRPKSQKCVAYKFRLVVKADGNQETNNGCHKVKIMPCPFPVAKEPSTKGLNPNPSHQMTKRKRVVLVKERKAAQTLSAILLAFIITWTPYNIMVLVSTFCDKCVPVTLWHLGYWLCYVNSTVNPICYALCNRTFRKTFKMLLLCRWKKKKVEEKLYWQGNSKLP
Description: (§4) Displacement of [3H]-NMS from wild-type human muscarinic M5 receptor expressed in CHO-K1 cells by liquid scintillation counting. The method in brief: as §2

For experiment [5], the target named is Muscarinic acetylcholine receptor M2 (Homo sapiens, UniProt P08172, W422A). The experiment is described as follows: Displacement of [3H]-NMS from human muscarinic M2 W422A mutant expressed in Flp-In-CHO cells by liquid scintillation counting. The method in brief:
as §2

In experiment [6] the target is Muscarinic acetylcholine receptor M2 (Homo sapiens, UniProt P08172, Y104A). The experiment is described as follows: (§5) Displacement of [3H]-NMS from human muscarinic M2 Y104A mutant expressed in Flp-In-CHO cells by liquid scintillation counting. The method in brief: (§6)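 Bound separated either by rapid filtration or, in some cases, by centrifugation at 21000g, 15 °C, 20 min. Pellet washed once, resuspended, counted by liquid scintillation. Triplicate determinations.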

Experiment [7] has as its target Muscarinic acetylcholine receptor M2 (Homo sapiens, UniProt P08172, Y177Q). The experiment is described as follows: (§7) Displacement of [3H]-NMS from human muscarinic M2 Y177Q mutant expressed in Flp-In-CHO cells by liquid scintillation counting. Put shortly: as §2
Experiment [8] deals with T2, Muscarinic acetylcholine receptor M2 (Homo sapiens). The experiment is described as follows: Antagonist activity at wild-type human muscarinic M2 receptor expressed in Flp-In-CHO cells assessed as inhibition of acetylcholine-induced effect at 100 uM in absence of atropine by time-course assay.
Experiment [9] has the same target. Description: Antagonist activity at wild-type human muscarinic M2 receptor expressed in Flp-In-CHO cells assessed as inhibition of acetylcholine-induced effect at 0.01 to 100 uM by time-course assay. The method in brief: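 Label-free dynamic mass redistribution (Epic reader) in Flp-In-CHO cells stably expressing hM2, seeded at 12500 cells/well and grown 20 h at 37 °C to confluence. Cells washed and rested 2 h at 28 °C in HBSS with 20 mM HEPES, pH 7.0. DMR signal induced by a maximally effective acetylcholine concentration, antagonist then added and response followed over time. Representative experiment, n = 4, repeated at least twice on separate days.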

Experiment [10] has as its system T4, Muscarinic acetylcholine receptor M2 (Homo sapiens), P08172 [Y177Q,T423H].
T4 sequence (whole entry): T1 sequence (P08172 whole entry) with Y177Q, T423H
The experiment is described as §3. The method in brief: as §2

Experiment [11] addresses T5, Muscarinic acetylcholine receptor M5 (Homo sapiens) (UniProt P08912).
T5 sequence (whole entry): T3 sequence (P08912 whole entry)
Described as §4. The method in brief:
as §2

Experiment [12] concerns the target T2, Muscarinic acetylcholine receptor M2 (Homo sapiens). The experiment is described as §1. The method in brief:
as §2

The test system of experiment [13] is T6, Muscarinic acetylcholine receptor M2 (Homo sapiens), P08172 [Y104A].
T6 sequence (whole entry): T1 sequence (P08172 whole entry) with Y104A
Described as §5. The method in brief:
as §6

In experiment [14] the test system is T7, Muscarinic acetylcholine receptor M2 (Homo sapiens), P08172 [Y177Q].
T7 sequence (whole entry): T1 sequence (P08172 whole entry) with Y177Q
The experiment is described as §7. Put shortly: as §2

Sequence of Muscarinic acetylcholine receptor M2 (Homo sapiens, UniProt P08172, Y177Q) (P08172 whole entry Y177Q): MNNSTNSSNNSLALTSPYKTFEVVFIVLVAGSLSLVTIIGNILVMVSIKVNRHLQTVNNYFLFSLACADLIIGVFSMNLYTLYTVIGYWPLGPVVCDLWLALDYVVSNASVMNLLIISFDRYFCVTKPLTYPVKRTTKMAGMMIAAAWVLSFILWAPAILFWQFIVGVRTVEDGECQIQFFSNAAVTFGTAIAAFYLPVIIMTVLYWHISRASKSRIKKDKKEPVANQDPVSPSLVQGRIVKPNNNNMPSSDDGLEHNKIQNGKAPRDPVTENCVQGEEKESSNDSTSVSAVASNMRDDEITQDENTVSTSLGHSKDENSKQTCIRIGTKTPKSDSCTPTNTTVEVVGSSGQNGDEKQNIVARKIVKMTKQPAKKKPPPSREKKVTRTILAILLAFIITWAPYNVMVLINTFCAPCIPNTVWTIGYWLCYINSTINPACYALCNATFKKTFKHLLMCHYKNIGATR
Sequence of Muscarinic acetylcholine receptor M2 (Homo sapiens, UniProt P08172, Y104A) (P08172 whole entry Y104A): as the sequence (P08172 whole entry Y177Q) above, with Y104A, Q177Y counted along it
Sequence of Muscarinic acetylcholine receptor M2 (Homo sapiens, UniProt P08172, T423H/Y177Q) (P08172 whole entry Y177Q/T423H): as the sequence (P08172 whole entry Y177Q) above, with T423H counted along it
Sequence of Muscarinic acetylcholine receptor M2 (Homo sapiens, UniProt P08172, W422A) (P08172 whole entry W422A): as the sequence (P08172 whole entry Y177Q) above, with Q177Y, W422A counted along it

By Ki is commonly meant a measure of affinity in units of concentration, obtained from inhibition or displacement. High values mean a looser hold on the target, low ones a stronger hold on the target. The compound `CN(C)CC#CCOC1=NOCC1` had a Ki in experiment [1] of 0.1 µM.

Regarding `CC(C)(CN1C(=O)c2cccc3cccc(c23)C1=O)C[N+](C)(C)CCCCCC[N+]1(C)[C@@H]2CC[C@@H]1CC(OC(=O)C(CO)c1ccccc1)C2` (relative stereo), in experiment [2], the inhibition result is “Active”. The Ki was 0.00282 µM in [3]; 0.0195 µM in experiment [4]; 0.0214 µM in [5]; 0.00282 µM in [1]; 0.0617 µM in [6]; 0.00851 µM in experiment [7]. The inhibition entry in experiment [8] was “inactive”.

As for `CC(C)(CN1C(=O)c2cccc3cccc(c23)C1=O)C[N+](C)(C)CCCCCC[N+]1(C)[C@@H]2C[C@H](OC(=O)[C@H](CO)c3ccccc3)C[C@H]1[C@@H]1O[C@@H]12` (stereo not given in full), the Ki is 0.00331 µM in experiment [3]; 0.0055 µM in experiment [4]; 0.00646 µM in experiment [5]; 0.00617 µM in experiment [1]; 0.132 µM in experiment [6]; 0.00891 µM in experiment [7].

For `C[N+](C)(C)CCCCCC[N+](C)(C)CC#CCOC1=NOCC1`, the Ki is 0.0646 µM in experiment [3]; 3.98 µM in [4]; 0.275 µM in experiment [5]; 1.29 µM in experiment [6]; 0.0912 µM in experiment [7].

Take `C[N+](C)(CC#CCOC1=NOCC1)CCCCCC[N+](C)(C)CCCN1C(=O)c2ccccc2C1=O`: the Ki in experiment [3] was 0.2 µM; in experiment [4], 30.2 µM; in experiment [5], 0.0759 µM; in experiment [1], 0.0912 µM; in experiment [6], 0.204 µM; in [7], 0.275 µM.

For `CC(C)(CN1C(=O)c2cccc3cccc(c23)C1=O)C[N+](C)(C)CCCCCC[N+](C)(C)CC#CCOC1=NOCC1`, the Ki in [3] was 0.0269 µM; in experiment [5] it was 0.0195 µM; in experiment [1], 0.0115 µM; in experiment [6], 0.0145 µM.

As for `C[N+](C)(C)CCCCCC[N+]1(C)[C@@H]2C[C@H](OC(=O)[C@H](CO)c3ccccc3)C[C@H]1[C@@H]1O[C@@H]12` (stereo not given in full), the Ki in experiment [4] was 0.0209 µM; in experiment [5], 0.0407 µM; in experiment [1], 0.0479 µM; in experiment [6], 0.309 µM.

As to `CN1[C@@H]2CC[C@H]1CC(OC(=O)[C@H](CO)c1ccccc1)C2` (stereo not given in full), in experiment [9], the inhibition result is “Active”.

With `C[N+](C)(CCCCCC[N+](C)(C)CCCN1C(=O)c2ccccc2C1=O)CCCN1C(=O)c2ccccc2C1=O`, the pKA in experiment [10] was 5.47; in [11] it was 4.37; in [12], 6.55; in [13], 6.59.

Regarding `CC(C)(CN1C(=O)c2cccc3cccc(c23)C1=O)C[N+](C)(C)CCCCCC[N+](C)(C)CCCN1C(=O)c2ccccc2C1=O`, the pKA was determined as 5.82 in experiment [10]; 5.05 in [11]; 7.7 in experiment [12]; 7.64 in experiment [13]; 6.23 in experiment [14]. The inhibition entry in experiment [9] was “Active”.

For the compound `C[N+]1(C)[C@@H]2CC[C@@H]1CC(OC(=O)C(CO)c1ccccc1)C2` (stereo not given in full), the Ki was 0.00182 µM in experiment [1] and 0.011 µM in experiment [6].

`C[N+](C)(CCCCCC[N+]1(C)[C@@H]2C[C@H](OC(=O)[C@H](CO)c3ccccc3)C[C@H]1[C@@H]1O[C@@H]12)CCCN1C(=O)c2ccccc2C1=O` (stereo not given in full): the Ki in [3] is 0.00708 µM; in experiment [4], 0.017 µM; in experiment [5], 0.00692 µM; in [1], 0.00813 µM; in [6], 0.0501 µM; in experiment [7] it was 0.00708 µM.

`C[N+](C)(C)CC#CCOC1=NOCC1`: the Ki in experiment [3] was 0.00219 µM; in experiment [4], 0.12 µM; in experiment [5], 0.01 µM; in [1] it was 0.00251 µM; in [6], 0.257 µM; in [7], 0.00871 µM.

Turning to `C[N+](C)(C)CCCCCC[N+]1(C)[C@@H]2CC[C@@H]1CC(OC(=O)C(CO)c1ccccc1)C2` (relative stereo), the Ki in [3] is 0.0182 µM; in experiment [4], 0.0871 µM; in experiment [5], 0.055 µM; in experiment [1], 0.0162 µM; in experiment [6] it was 0.151 µM; in experiment [7], 0.0186 µM.
